The data set can be described thus: Toxicity liver stage against HepG2, at 10uM. The data set is classed as cell-based. More on the design: test concentration 10 uM, cell line HepG2-A16-CD81EGFP. As to conditions: human, HepG2-A16-CD81EGFP cells; read-out: INHIBITION
In short, it runs like this:
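Uninfected HepG2-A16-CD81EGFP cells, 3 × 10^3 per well, 1536-well, plated on prespotted compound at 10 μM final, parasite-free screening media added to match infected plates; puromycin 10 μM positive, DMSO 0.5% negative; run in parallel with 48 h PbLuc assay at 37 °C, 5% CO2; viability by CellTiter-Glo luminescence, normalized to controls.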
As for `Clc1cccc(C(CNCc2ccccn2)N2CCOCC2)c1` (stereo unspecified), the cytotoxicity at 10 µM is -12%.

Consider `CC(CO)CN(Cc1ccccc1)C(=O)c1csc(CN(C)C)n1` (stereo unspecified), for which the cytotoxicity at 10 µM was -8.69%.

As to `O=C(O)c1cc(-c2ccc3c(c2)OCO3)cc(S(=O)(=O)NC2CC2)c1`, the cytotoxicity at 10 µM is 2.8%.

In the case of `Cc1ccccc1CC(C)NC(=O)Nc1cnn(CC(N)=O)c1` (stereo unspecified), the cytotoxicity at 10 µM was -11.5%.

Turning to `c1ccc(C(Cn2cccn2)Nc2cnccn2)cc1` (stereo unspecified), the cytotoxicity at 10 µM worked out at 2.99%.

On to `N#Cc1ccc(CNc2cccc(C(=O)N3CCOCC3)c2)cc1`, for which the cytotoxicity at 10 µM was -4.34%.

Consider `O=S(=O)(c1ccc(F)cc1Cl)N1CCCC1c1ccncc1` (stereo unspecified), for which the cytotoxicity at 10 µM was -7.95%.

`CCOc1ccc(CN(CC)C(=O)c2ccc(C)[nH]c2=O)cc1OC`: the cytotoxicity at 10 µM is -6.83%.

With `COC(=O)CC(NC(=O)c1cc(OC)c2c(c1)OCCO2)c1cccs1` (stereo unspecified), the cytotoxicity at 10 µM came to 2.01%.

In the case of `Cc1cnc(N2CC[C@H]3[C@H](C[C@@H](CN(C)C)N3C)C2)nc1`, the cytotoxicity at 10 µM was 5.71%.

Consider `CCn1nccc1CNC(=O)CCC1CCCC1`, for which the cytotoxicity at 10 µM was 11.4%.

Take `COc1ccc(CN(C(=O)CCC(C)C)c2cnn(C)c2)c(OC)c1`: the cytotoxicity at 10 µM was -1.35%.

Consider `CN(C)CCN1C(=O)CCC12CCCN(C(=O)c1cccnc1)CC2` (stereo unspecified), for which the cytotoxicity at 10 µM was -6.78%.

Turning to `COc1cccc(OCC(=O)NS(=O)(=O)c2ccc(C)s2)c1`, the cytotoxicity at 10 µM was -5.87%.

Turning to `COc1ccc(C(C)NC(=O)Nc2nnc(C)s2)cc1OC` (stereo unspecified), the cytotoxicity at 10 µM amounted to 9.67%.

On to `O=C(NCc1ccco1)[C@H]1CC[C@@H]2[C@@H](CCN2c2ncccn2)O1`, for which the cytotoxicity at 10 µM is -69.6%.

Consider `O=C(CCC1CCCC1)NCCn1nc(C2CCNC2)c2nccnc21` (stereo unspecified), for which the cytotoxicity at 10 µM was 6.28%.

Take `CC1c2ncc(COCC3CCOCC3)n2CCN1S(C)(=O)=O` (stereo unspecified): the cytotoxicity at 10 µM was 3.11%.

Turning to `O=C(COC(=O)Cc1cccs1)NCc1cccc(NC(=O)C2CC2)c1`, the cytotoxicity at 10 µM is -8.08%.

Regarding `COc1ccccc1N1CCN(C(=O)Cn2nc(C)cc2C)CC1(C)C`, the cytotoxicity at 10 µM was 9.62%.

As to `COc1cccc(S(=O)(=O)N2C[C@H](OC)[C@]3(CCCO3)C2)c1`, the cytotoxicity at 10 µM was -25.7%.

Consider `CC(C)c1nc2c(n1C)CCN(CCc1ccccn1)C2`, for which the cytotoxicity at 10 µM is -2.01%.

In the case of `CC(NC(=O)N1CCC(n2cncn2)CC1)c1ccc(F)cc1` (stereo unspecified), the cytotoxicity at 10 µM is -3.66%.

On to `Cc1n[nH]c(C)c1C1COCCN1C(=O)c1ccccc1` (stereo unspecified), for which the cytotoxicity at 10 µM is -3.94%.

Consider `CN(C)c1ccc(NC(=O)NCc2ccccn2)cn1`, for which the cytotoxicity at 10 µM is -3.34%.

Take `O=C(Cc1csc(Cc2ccccn2)n1)NCCCN1CCCC1=O`: the cytotoxicity at 10 µM is -6.29%.

Consider `Cc1nccn1-c1cccc(C2CCCN2S(=O)(=O)N(C)C)n1` (stereo unspecified), for which the cytotoxicity at 10 µM is 3.44%.

As for `CCCc1nc(C(=O)NCc2cccnc2-n2cncn2)cs1`, the cytotoxicity at 10 µM is -148%.

Consider `CN1C(=O)C2(CCCN(C(=O)c3cccnc3O)C2)c2ccccc21` (stereo unspecified), for which the cytotoxicity at 10 µM was -5.21%.

As for `CN(Cc1n[nH]c2c1CCCCC2)C(=O)c1cc(-c2cccn2C)n[nH]1`, the cytotoxicity at 10 µM was found to be 3.02%.

As for `FC(F)(F)c1ccccc1CN1CCOC[C@H](Oc2cccnc2)C1`, the cytotoxicity at 10 µM amounted to 4.3%.

Consider `Cn1ncc2c(NCC3CCS(=O)(=O)C3)nc(-c3ccncc3)nc21` (stereo unspecified), for which the cytotoxicity at 10 µM was -3.91%.

As to `Cc1ccc(CN2C[C@@H]3CN(c4ncc(F)cn4)C[C@@H]3C2)cc1`, the cytotoxicity at 10 µM is 1.86%.

Regarding `CN(C)CCNC(=O)c1nc2c(o1)CN(c1ncccn1)C2`, the cytotoxicity at 10 µM was -0.603%.

`O=C([C@H]1C[C@@H]2CCN(c3cccc(F)c3)C[C@H]2O1)N1CCCCO1`: the cytotoxicity at 10 µM was determined as 1.67%.

As to `CCC(C)CN1CCC(n2cc(C3CCCCC3)nn2)CC1` (stereo unspecified), the cytotoxicity at 10 µM was -2.9%.

As for `O=C(NCCc1cccs1)N1CCCC2(CCC(=O)N(C3CC3)C2)C1` (stereo unspecified), the cytotoxicity at 10 µM was -7.82%.

In the case of `CC(C)n1ncc2c1NC(=O)CSC2C(C)(C)C` (stereo unspecified), the cytotoxicity at 10 µM was 4.47%.

With `CC(C)(C)CC(=O)NCCn1ccc(-c2ccncc2)n1`, the cytotoxicity at 10 µM is -3.4%.

With `COc1cccc(C(=O)NCC(c2cccn2C)N2CCCC2)c1OC` (stereo unspecified), the cytotoxicity at 10 µM is -2.4%.

Consider `COCC1c2c(cnn2CC2CC2)CCN1Cc1cc(C)on1` (stereo unspecified), for which the cytotoxicity at 10 µM came out at 5.5%.

Consider `CC(C)S(=O)(=O)NC(=O)c1cc(-c2cccc(Cl)c2)no1`, for which the cytotoxicity at 10 µM turned out to be 10%.

As to `CCN(CC)C(=O)[C@@H]1C[C@@H](N)CN1C(=O)c1cc2c([nH]c1=O)CCC2`, the cytotoxicity at 10 µM is -2.79%.

Take `Cn1nnc2c1CCN(Cc1ccncc1)C2COCC1CC1` (stereo unspecified): the cytotoxicity at 10 µM came out at 5.29%.

As for `CCNC(=O)Nc1cccc(F)c1C(=O)NC1CCCC1`, the cytotoxicity at 10 µM came to 5.69%.

With `CN1CCC(N2CCCC(C(=O)N3Cc4ccccc4C3)C2)CC1` (stereo unspecified), the cytotoxicity at 10 µM is 5.19%.

With `COc1ccc(CN2C[C@@H]3COC[C@@H](CC(=O)N4CCCC4)[C@@H]3C2)cc1`, the cytotoxicity at 10 µM is -18.8%.

For the compound `COc1ccccc1CC(C)CC(=O)NC(C)C` (stereo unspecified), the cytotoxicity at 10 µM stood at 6.16%.

In the case of `COCCN(C(=O)c1cc(C)no1)c1ccc(C#N)cc1`, the cytotoxicity at 10 µM is 6.51%.

`CC1CCCCN1C(=O)c1nc2c(n1C(C)C)CCN(C)C2` (stereo unspecified): the cytotoxicity at 10 µM was 18.2%.

As for `CCn1ccnc1CN1CCC(=O)N(CC2CC2)C(C(C)C)C1` (stereo unspecified), the cytotoxicity at 10 µM was -10.3%.

`CO[C@H]1CN(C(C)C)C[C@@H]1NC(=O)Nc1cccc(SC)c1`: the cytotoxicity at 10 µM turned out to be 2.85%.

Consider `COc1ccc(Cn2ccnc2)cc1F`, for which the cytotoxicity at 10 µM was -7.27%.

For `CC(C)CC(=O)N1CCC2(CC1)OC(C(N)=O)Cn1ccnc12` (stereo unspecified), the cytotoxicity at 10 µM is -105%.

Turning to `O=C(c1ccco1)N1CCc2onc(Cn3cccn3)c2C1`, the cytotoxicity at 10 µM is -1.22%.

`Cn1cc(-c2nc(CN3CCCCC3Cn3cncn3)cs2)cn1` (stereo unspecified): the cytotoxicity at 10 µM is -17.4%.

On to `COc1ccc2c(c1)C(=O)NC1(CC2)CCN(Cc2ccc(F)cc2)C1` (stereo unspecified), for which the cytotoxicity at 10 µM is 8.16%.

Regarding `COCC(=O)N1CCC(c2cc3nc(C)cc(C(F)(F)F)n3n2)CC1`, the cytotoxicity at 10 µM was 4.49%.

In the case of `Cc1nn(C)c2c(N3CCN(C(=O)C(C)C)CC3)ncnc12`, the cytotoxicity at 10 µM was 6.78%.

As for `Cc1cnn(CC2CCCN2C(=O)CN(C)C2CC2)c1` (stereo unspecified), the cytotoxicity at 10 µM is 3.63%.

As to `Cc1ncccc1O[C@H]1CCN(C(=O)Cc2cccs2)CC[C@@H]1O`, the cytotoxicity at 10 µM stood at 5.92%.

With `Cc1ncc(C(=O)N2CCC(N3CCc4ccccc4C3)CC2)c(O)n1`, the cytotoxicity at 10 µM was -0.745%.

Turning to `CN(Cc1ccncc1)C1CC2(CCN(C(=O)c3ccnnc3)CC2)C1`, the cytotoxicity at 10 µM is -5.45%.

In the case of `Cc1ccc(CN2CCc3[nH]nc(C(=O)N4CCN(C)CC4)c3C2)o1`, the cytotoxicity at 10 µM is -8.19%.

With `O=C(c1cc(-c2ccn(CC3CC3)n2)n2ccccc12)N1CCOCC1`, the cytotoxicity at 10 µM was 9.76%.

Consider `CC(=O)N1C[C@H]2CC[C@@H](C1)N(S(=O)(=O)c1ccccc1Cl)C2`, for which the cytotoxicity at 10 µM was -4%.

In the case of `COCC(=O)NCCc1nc2cc(-c3ccc(OC)cc3)ncn2n1`, the cytotoxicity at 10 µM is 10.5%.

In the case of `CNCCCNC1CCN(c2ccc(-n3ccnc3)cc2)CC1`, the cytotoxicity at 10 µM was -3.03%.

Turning to `Cc1cccc(CN2CC[C@@H]3[C@@H]2CCN3C(=O)c2ccno2)n1`, the cytotoxicity at 10 µM is -18.2%.

With `Cn1cnnc1C1CCCN(C(=O)NCCNc2ccccn2)C1` (stereo unspecified), the cytotoxicity at 10 µM was determined as 2.21%.

Consider `Cc1cn2c(n1)C(CNCC1=Cc3ccccc3OC1)CCC2` (stereo unspecified), for which the cytotoxicity at 10 µM turned out to be 27.7%.

For the compound `O=C(NCCc1ccccc1)C1CCC(Cn2cnnn2)CC1` (stereo unspecified), the cytotoxicity at 10 µM worked out at 2.01%.

For `COc1ccc(Nc2nc3c(C)nn(C)c3c(=O)n2C)cc1`, the cytotoxicity at 10 µM was -0.103%.

On to `CN(CCCc1n[nH]c(N)c1C#N)C(=O)Nc1cc(Cl)cc(Cl)c1`, for which the cytotoxicity at 10 µM came to 11.1%.

Regarding `Cc1nn(CCNC(C)Cn2cncn2)c(C)c1Cl` (stereo unspecified), the cytotoxicity at 10 µM is 13.4%.

As to `O=C(Cc1ccc(F)cc1)N1CCn2cc(Cn3cccn3)nc2C1`, the cytotoxicity at 10 µM came to 4.58%.

With `O=C(NCCn1ccnc1)N1CCN(c2nccs2)CC1`, the cytotoxicity at 10 µM is -3.68%.

Take `CS(=O)(=O)N1CCC(NC(=O)COc2ccc(Br)cc2Cl)CC1`: the cytotoxicity at 10 µM was 3.25%.

In the case of `Cc1ccc(C(=O)NS(=O)(=O)c2cc(F)ccc2F)c(=O)[nH]1`, the cytotoxicity at 10 µM was -1.73%.

Consider `CC(=O)N(C)c1nc(Cn2nnnc2C(C)(C)C)cs1`, for which the cytotoxicity at 10 µM is 6.56%.

In the case of `COc1ccc(NC(=O)NC(C)Cc2ccco2)cn1` (stereo unspecified), the cytotoxicity at 10 µM is -3.54%.

On to `c1coc(CN2CCC3(CC2)CC(N2CCCC2)CO3)c1` (stereo unspecified), for which the cytotoxicity at 10 µM is -11.9%.

Regarding `Cc1nnsc1C(=O)N1CCC(c2nc3ccccc3[nH]2)CC1`, the cytotoxicity at 10 µM came out at 2.5%.

Turning to `COc1ccc(C)cc1NC(=O)Nc1cnc(N2CCOCC2)nc1`, the cytotoxicity at 10 µM was -9.67%.

As for `CC(C)(C)c1nc(CN2CCCC(Cn3cncn3)C2)no1` (stereo unspecified), the cytotoxicity at 10 µM is -0.0792%.

As for `COc1cc(C(C)NCc2c[nH]nc2C)ccc1OCCO` (stereo unspecified), the cytotoxicity at 10 µM was -7.47%.

`CCn1cc(CN(C)S(=O)(=O)c2ccc(Cl)cc2)cn1`: the cytotoxicity at 10 µM is 3.77%.

As for `Cc1ccnc(NCCCN2CCc3ccccc32)n1`, the cytotoxicity at 10 µM is 0.979%.

Turning to `COCc1nnn2c1CN(C(=O)c1ccnnc1)CCC2`, the cytotoxicity at 10 µM is -0.461%.

With `CN(C)c1nc(NCc2cccnc2N)ncc1F`, the cytotoxicity at 10 µM is -2.11%.

As to `CC(NC(=O)CCC1CCCCC1)c1nnc2n1CCC2` (stereo unspecified), the cytotoxicity at 10 µM was -27.1%.

As for `COc1cccc(CN(C)CC(=O)NC2(C)CCS(=O)(=O)C2)c1` (stereo unspecified), the cytotoxicity at 10 µM is -2.3%.

In the case of `Cc1ncc(-c2ccnc(N[C@@H](C)CO)n2)c(C2CCCCC2)n1`, the cytotoxicity at 10 µM was -20.7%.

Regarding `CC(C)(C)C(=O)N1CCCC1c1nc(O)cc(-c2ccccn2)n1` (stereo unspecified), the cytotoxicity at 10 µM was -1.26%.

For `COc1c(CNCc2ccc(N(C)C)nc2)c(C)nn1C`, the cytotoxicity at 10 µM is -12.3%.

As for `COc1ccc2nc(CNC(=O)c3cc(C(C)C)on3)[nH]c2c1`, the cytotoxicity at 10 µM stood at 0.0964%.

The values above are taken from ChEMBL document CHEMBL4513216, “Probing the Open Global Health Chemical Diversity Library for Multistage-Active Starting Points for Next-Generation Antimalarials” (ACS Infect Dis, 2020).
